Source: ChEMBL document CHEMBL5303300, “EUbOPEN Chemogenomics Library - Multiplex” (2023)
Several values for one entry are separate records, joined by “and”; a condition that tells them apart may be missing. Equal entries are not always repeated.

Assays:
Format in all cases: toxicity, cell-based
[1] = tested on: HEK-293T; assay: Multiplex assay against HEK293T; conditions: human, number of replicates 2
In short: (§1)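 Live cells carried four stains from seeding: Hoechst33342, BioTracker Green Microtubule Cytoskeleton Dye, MitoTracker Red and Annexin V Alexa Fluor 680. They were imaged on a CQ1 microscope at 37°C and 5% CO2 after compound addition. Using CellPathfinder machine-learning gating, cells were split into Hoechst high-intensity objects or normal cells, normal cells into healthy, pyknosed or fragmented nuclei, and pyknosed cells into mitotic or apoptotic; tubulin, mitochondrial-mass and membrane-permeability phenotypes are per cents of healthy-nucleus cells.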

[2] = tested on: Fibroblast; assay: Multiplex assay against human fibroblast; conditions: number of replicates 2; in short: as §1
[3] = tested on: U2OS; assay: Multiplex assay against U2OS; conditions: human, number of replicates 2; in short: as §1
[4] = 12 h, 1 µM, compound concentration 1 uM
[5] = 12 h, 10 µM, compound concentration 10 uM
[6] = 24 h, 1 µM, compound concentration 1 uM
[7] = 24 h, 10 µM, compound concentration 10 uM
[8] = 48 h, 1 µM, compound concentration 1 uM
[9] = 48 h, 10 µM, compound concentration 10 uM

## COc1cc(OC)cc(-c2cc3cnc(N)nc3nc2NC(=O)NC(C)(C)C)c1
[1]; [4]
  Population Apoptotic (%): 61% and 63% and 50% and 43%
  Population Fragmented Nuclei (%): 7% and 3% and 2% and 4%
  Population Healthy Nuclei (%): 77% and 80% and 85% and 83%
  Population Hoechst High Intensity Objects (%): 9% and 11% and 10%
  Population Membrane Permeable-Phenotype (%): 6% and 2% and 3% and 1%
  Population Mitochondria Different-Phenotype (%): 15% and 13% and 18% and 20%
  Population Mitotic Cells (%): 38% and 36% and 50% and 56%
  Population Normal (%): 90% and 88% and 89%
  Population Pyknosed Nuclei (%): 15% and 16% and 11%
  Population Tubulin-Different-Phenotype (%): 55% and 48% and 54% and 53%
  Total Cell Count: 713 and 595 and 582 and 616
[1]; [5]
  Population Apoptotic (%): 52% and 55% and 50% and 64%
  Population Fragmented Nuclei (%): 2% and 3% and 7% and 5%
  Population Healthy Nuclei (%): 82% and 86% and 79% and 81%
  Population Hoechst High Intensity Objects (%): 4% and 7% and 12% and 10%
  Population Membrane Permeable-Phenotype (%): 1% and 2%
  Population Mitochondria Different-Phenotype (%): 25% and 15% and 17% and 19%
  Population Mitotic Cells (%): 47% and 44% and 49% and 35%
  Population Normal (%): 95% and 92% and 87% and 89%
  Population Pyknosed Nuclei (%): 14% and 10% and 12%
  Population Tubulin-Different-Phenotype (%): 54% and 47% and 72% and 63%
  Total Cell Count: 524 and 626 and 917 and 726
[1]; [6]
  Population Apoptotic (%): 46% and 54% and 51% and 53%
  Population Fragmented Nuclei (%): 10% and 7% and 8%
  Population Healthy Nuclei (%): 76% and 78% and 82% and 80%
  Population Hoechst High Intensity Objects (%): 10% and 8%
  Population Membrane Permeable-Phenotype (%): 3% and 1% and 2%
  Population Mitochondria Different-Phenotype (%): 5% and 2% and 7%
  Population Mitotic Cells (%): 53% and 45% and 48% and 46%
  Population Normal (%): 89% and 91%
  Population Pyknosed Nuclei (%): 12% and 11% and 9%
  Population Tubulin-Different-Phenotype (%): 28% and 23% and 29% and 30%
  Total Cell Count: 1161 and 950 and 940 and 952
[1]; [7]
  Population Apoptotic (%): 52% and 40% and 48%
  Population Fragmented Nuclei (%): 5% and 4% and 11% and 8%
  Population Healthy Nuclei (%): 85% and 88% and 78% and 82%
  Population Hoechst High Intensity Objects (%): 8% and 9%
  Population Membrane Permeable-Phenotype (%): 3% and 2% and 1%
  Population Mitochondria Different-Phenotype (%): 11% and 4% and 3%
  Population Mitotic Cells (%): 47% and 59% and 51%
  Population Normal (%): 91% and 90%
  Population Pyknosed Nuclei (%): 9% and 6% and 10%
  Population Tubulin-Different-Phenotype (%): 30% and 35% and 38% and 33%
  Total Cell Count: 797 and 901 and 1521 and 1236
[1]; [8]
  Population Apoptotic (%): 16% and 24% and 25% and 17%
  Population Fragmented Nuclei (%): 13% [middle of 4 runs]
  Population Healthy Nuclei (%): 75% and 84% and 83% and 86%
  Population Hoechst High Intensity Objects (%): 8% and 7% and 10%
  Population Membrane Permeable-Phenotype (%): 6% and 3% and 4% and 2%
  Population Mitochondria Different-Phenotype (%): 0%
  Population Mitotic Cells (%): 83% and 75% and 82%
  Population Normal (%): 91% and 92% and 89%
  Population Pyknosed Nuclei (%): 2% and 3% and 4%
  Population Tubulin-Different-Phenotype (%): 12% and 9% and 13% and 16%
  Total Cell Count: 3190 and 2284 and 2394 and 1901
[1]; [9]
  Population Apoptotic (%): 28% and 21% and 14%
  Population Fragmented Nuclei (%): 14% [middle of 4 runs]
  Population Healthy Nuclei (%): 85% and 87% and 73% and 82%
  Population Hoechst High Intensity Objects (%): 9% and 10%
  Population Membrane Permeable-Phenotype (%): 4% and 5% and 2%
  Population Mitochondria Different-Phenotype (%): 0% and 1%
  Population Mitotic Cells (%): 71% and 78% and 85%
  Population Normal (%): 90% and 89%
  Population Pyknosed Nuclei (%): 3% and 2%
  Population Tubulin-Different-Phenotype (%): 15% and 18% and 20%
  Total Cell Count: 1964 and 1991 and 3775 and 2773
[2]; [4]
  Population Apoptotic (%): 28% and 48% and 41% and 34%
  Population Fragmented Nuclei (%): 10% and 16% and 6% and 8%
  Population Healthy Nuclei (%): 72% and 62% and 76% and 70%
  Population Hoechst High Intensity Objects (%): 0% and 11%
  Population Membrane Permeable-Phenotype (%): 7% and 6% and 5%
  Population Mitochondria Different-Phenotype (%): 2% and 0%
  Population Mitotic Cells (%): 71% and 51% and 58% and 65%
  Population Normal (%): 100% and 88%
  Population Pyknosed Nuclei (%): 17% and 20% and 16%
  Population Tubulin-Different-Phenotype (%): 18% and 11% and 9% and 8%
  Total Cell Count: 258 and 266 and 187 and 224
[2]; [5]
  Population Apoptotic (%): 50% and 26% and 38% and 34%
  Population Fragmented Nuclei (%): 8% and 9% and 14% and 12%
  Population Healthy Nuclei (%): 60% and 67% and 71% and 66%
  Population Hoechst High Intensity Objects (%): 0%
  Population Membrane Permeable-Phenotype (%): 4% and 5%
  Population Mitochondria Different-Phenotype (%): 0% and 1%
  Population Mitotic Cells (%): 50% and 73% and 61% and 65%
  Population Normal (%): 100% and 99%
  Population Pyknosed Nuclei (%): 23% [middle of 4 runs]
  Total Cell Count: 176 and 182 and 232 and 229
[2]; [6]
  Population Apoptotic (%): 54% and 53% and 55%
  Population Fragmented Nuclei (%): 8% and 21% and 10%
  Population Healthy Nuclei (%): 74% and 57% and 71% and 65%
  Population Hoechst High Intensity Objects (%): 0% and 13%
  Population Membrane Permeable-Phenotype (%): 4% and 6% and 5%
  Population Mitochondria Different-Phenotype (%): 0% and 1%
  Population Mitotic Cells (%): 45% and 46% and 44%
  Population Normal (%): 99% and 86% and 100%
  Population Pyknosed Nuclei (%): 17% and 21% and 24%
  Population Tubulin-Different-Phenotype (%): 12% [middle of 4 runs]
  Total Cell Count: 260 and 192 and 201
[2]; [7]
  Population Apoptotic (%): 57% and 48% and 65% and 58%
  Population Fragmented Nuclei (%): 11% and 13% and 16% and 18%
  Population Healthy Nuclei (%): 63% and 67% and 70% and 66%
  Population Hoechst High Intensity Objects (%): 0%
  Population Membrane Permeable-Phenotype (%): 5% and 1% and 4%
  Population Mitochondria Different-Phenotype (%): 0% and 1%
  Population Mitotic Cells (%): 42% and 51% and 34% and 41%
  Population Normal (%): 100% and 99%
  Population Pyknosed Nuclei (%): 25% and 18% and 13% and 15%
  Total Cell Count: 187 and 175 and 231 and 236
[2]; [8]
  Population Apoptotic (%): 70% and 65% and 60% and 68%
  Population Fragmented Nuclei (%): 10% and 18% and 12% and 15%
  Population Healthy Nuclei (%): 75% and 63% and 65%
  Population Hoechst High Intensity Objects (%): 0% and 18%
  Population Membrane Permeable-Phenotype (%): 2% and 10% and 8% and 6%
  Population Mitochondria Different-Phenotype (%): 0%
  Population Mitotic Cells (%): 29% and 34% and 40% and 31%
  Population Normal (%): 100% and 81%
  Population Pyknosed Nuclei (%): 13% and 17% and 12% and 19%
  Population Tubulin-Different-Phenotype (%): 7% and 10% and 9% and 6%
  Total Cell Count: 266 and 238 and 205 and 226
[2]; [9]
  Population Apoptotic (%): 74% and 66% and 75% and 69%
  Population Fragmented Nuclei (%): 13% and 10% and 16% and 18%
  Population Healthy Nuclei (%): 65% and 67% and 71% and 69%
  Population Hoechst High Intensity Objects (%): 0%
  Population Membrane Permeable-Phenotype (%): 8% and 0% and 5% and 4%
  Population Mitochondria Different-Phenotype (%): 1% and 0%
  Population Mitotic Cells (%): 25% and 33% and 24% and 30%
  Population Normal (%): 100%
  Population Pyknosed Nuclei (%): 20% and 22% and 12%
  Total Cell Count: 190 and 176 and 237 and 215
[3]; [4]
  Population Apoptotic (%): 80% [middle of 4 runs]
  Population Fragmented Nuclei (%): 11% and 5% and 6% and 4%
  Population Healthy Nuclei (%): 80% and 87% and 83% and 89%
  Population Hoechst High Intensity Objects (%): 0%
  Population Membrane Permeable-Phenotype (%): 2% and 0% and 1%
  Population Mitochondria Different-Phenotype (%): 0%
  Population Normal (%): 100%
  Population Pyknosed Nuclei (%): 7% and 6% and 10% and 5%
  Population Tubulin-Different-Phenotype (%): 52% and 94% and 55% and 80%
[3]; [5]
  Population Healthy Nuclei (%): 85% and 60% and 88% and 65%
  Population Hoechst High Intensity Objects (%): 0%
  Population Membrane Permeable-Phenotype (%): 6% [middle of 4 runs]
  Population Mitochondria Different-Phenotype (%): 0% and 4%
  Population Normal (%): 99% and 100%
  Population Pyknosed Nuclei (%): 10% and 15% and 6% and 9%
  Population Tubulin-Different-Phenotype (%): 64% [middle of 4 runs]
[3]; [6]
  Population Apoptotic (%): 60% and 84% and 50%
  Population Fragmented Nuclei (%): 3% and 1% and 2%
  Population Healthy Nuclei (%): 89% and 90% and 82% and 86%
  Population Hoechst High Intensity Objects (%): 1% and 0%
  Population Membrane Permeable-Phenotype (%): 0% and 3% and 1%
  Population Mitochondria Different-Phenotype (%): 1% and 0%
  Population Normal (%): 98% and 100%
  Population Pyknosed Nuclei (%): 6% and 8% and 14% and 11%
  Population Tubulin-Different-Phenotype (%): 56% and 85% and 53% and 83%
[3]; [7]
  Population Apoptotic (%): 54% [middle of 4 runs]
  Population Healthy Nuclei (%): 83% and 68% and 84% and 72%
  Population Hoechst High Intensity Objects (%): 0%
  Population Membrane Permeable-Phenotype (%): 4% [middle of 4 runs]
  Population Mitochondria Different-Phenotype (%): 1% and 8% and 0%
  Population Normal (%): 100%
  Population Pyknosed Nuclei (%): 10% and 16% and 9% and 13%
  Population Tubulin-Different-Phenotype (%): 62% [middle of 4 runs]
[3]; [8]
  Population Apoptotic (%): 50% and 84% and 60% and 74%
  Population Fragmented Nuclei (%): 3% and 2% and 4%
  Population Healthy Nuclei (%): 86% and 88% and 92%
  Population Hoechst High Intensity Objects (%): 0%
  Population Membrane Permeable-Phenotype (%): 1% and 0%
  Population Mitochondria Different-Phenotype (%): 0% and 1%
  Population Normal (%): 100%
  Population Pyknosed Nuclei (%): 10% and 8% and 4% and 7%
  Population Tubulin-Different-Phenotype (%): 70% and 90% and 59% and 84%
[3]; [9]
  Population Apoptotic (%): 48% and 69% and 66% and 78%
  Population Healthy Nuclei (%): 87% and 68% and 86% and 64%
  Population Hoechst High Intensity Objects (%): 0%
  Population Membrane Permeable-Phenotype (%): 2% and 9%
  Population Mitochondria Different-Phenotype (%): 0% and 3% and 1%
  Population Mitotic Cells (%): 33% [middle of 4 runs]
  Population Normal (%): 100% and 99%
  Population Pyknosed Nuclei (%): 10% and 16% and 17%
  Population Tubulin-Different-Phenotype (%): 67% [middle of 4 runs]
